Active and inactive are the calls of the source. No cut-off for these calls is given here.
Assays:
[1] = test system: Schistosoma mansoni; experiment: Antischistosomal activity against adult Schistosoma mansoni assessed as reduction in worm motility at 10 uM measured after 2 to 24 hrs by worm assay; format: functional, organism-based; conditions: time 2-24 hrs
Procedure, shortened: (§1)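 Ex vivo adult S. mansoni were incubated with 10 μM compound. Average worm motility per well was recorded by WormAssay over time at 2, 5 and 24 h. Three to five biological assays. Significance was tested by two-tailed Student's t-test.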

[2] = test system: Schistosoma mansoni; experiment: Antischistosomal activity against adult Schistosoma mansoni assessed as reduction in worm movement at 10 uM measured after 2 to 24 hrs by inverted microscopy; format: functional, organism-based; conditions: time 2-24 hrs
Procedure, shortened: (§2)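 Adult S. mansoni worms exposed ex vivo to 10 μM compound. Observed at 2, 5 and 24 h and scored with an observation-based severity system. Descriptors recorded: degenerating, uncoordinated, slow, on sides (no adherence to the well floor by oral or ventral sucker), and tegument blebs. Three to five biological singleton assays.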

[3] = target: T1, Venus kinase receptor 2 (Schistosoma mansoni, UniProt D5JEH1); experiment: Binding affinity to Schistosoma mansoni N-terminal His6-tagged full-length VKR2 kinase domain expressed in baculovirus infected Sf9 insect cells in presence of ATPgammaS by SPR analysis
[4] = target: T1, Venus kinase receptor 2; experiment: Inhibition of Schistosoma mansoni N-terminal His6-tagged full-length VKR2 kinase domain expressed in baculovirus infected Sf9 insect cells assessed as reduction in autophosphorylation measured after 30 mins in presence of ATP by ADP-glo kinase assay
Procedure, shortened: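 Autophosphorylation of the SmVKR2 kinase domain, used as the read-out because no substrate is known, with 10 μM ATP. Concentration–response curves were run in triplicate, and IC50 was fitted from them; the paper plots mean ± SD.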

[5] = test system: Schistosoma mansoni; experiment: Antischistosomal activity against adult Schistosoma mansoni assessed as reduction in worm motility at 10 uM measured after 2 hrs by inverted microscopy; format: functional, organism-based; procedure, shortened: as §2
[6] = test system: Schistosoma mansoni; experiment: Antischistosomal activity against adult Schistosoma mansoni assessed as damage to the tegument by measuring blebbing at 10 uM measured after 24 hrs by inverted microscopy; format: functional, organism-based; procedure, shortened: as §2
[7] = test system: Schistosoma mansoni; experiment: Antischistosomal activity against adult Schistosoma mansoni assessed as worm degeneration at 10 uM measured after 24 hrs by inverted microscopy; format: functional, organism-based; procedure, shortened: as §2
[8] = test system: Schistosoma mansoni; experiment: Antischistosomal activity against adult Schistosoma mansoni assessed as loss of worm ability to adhere to well floor at 10 uM measured after 2 hrs by inverted microscopy; format: functional, organism-based; procedure, shortened: as §2
[9] = test system: Schistosoma mansoni; experiment: Antischistosomal activity against adult Schistosoma mansoni assessed as reduction in worm motility at 10 uM by worm assay; format: functional, organism-based; conditions: time 2-24 hrs, TDE = time-dependent effect; procedure, shortened: as §1
[10] = test system: Schistosoma mansoni; experiment: Antischistosomal activity against adult Schistosoma mansoni assessed as damage to the tegument by measuring bubbling at 10 uM measured after 24 hrs by inverted microscopy; format: functional, organism-based; procedure, shortened: as §2

T1 sequence (D5JEH1 whole entry, the tested form may be a part): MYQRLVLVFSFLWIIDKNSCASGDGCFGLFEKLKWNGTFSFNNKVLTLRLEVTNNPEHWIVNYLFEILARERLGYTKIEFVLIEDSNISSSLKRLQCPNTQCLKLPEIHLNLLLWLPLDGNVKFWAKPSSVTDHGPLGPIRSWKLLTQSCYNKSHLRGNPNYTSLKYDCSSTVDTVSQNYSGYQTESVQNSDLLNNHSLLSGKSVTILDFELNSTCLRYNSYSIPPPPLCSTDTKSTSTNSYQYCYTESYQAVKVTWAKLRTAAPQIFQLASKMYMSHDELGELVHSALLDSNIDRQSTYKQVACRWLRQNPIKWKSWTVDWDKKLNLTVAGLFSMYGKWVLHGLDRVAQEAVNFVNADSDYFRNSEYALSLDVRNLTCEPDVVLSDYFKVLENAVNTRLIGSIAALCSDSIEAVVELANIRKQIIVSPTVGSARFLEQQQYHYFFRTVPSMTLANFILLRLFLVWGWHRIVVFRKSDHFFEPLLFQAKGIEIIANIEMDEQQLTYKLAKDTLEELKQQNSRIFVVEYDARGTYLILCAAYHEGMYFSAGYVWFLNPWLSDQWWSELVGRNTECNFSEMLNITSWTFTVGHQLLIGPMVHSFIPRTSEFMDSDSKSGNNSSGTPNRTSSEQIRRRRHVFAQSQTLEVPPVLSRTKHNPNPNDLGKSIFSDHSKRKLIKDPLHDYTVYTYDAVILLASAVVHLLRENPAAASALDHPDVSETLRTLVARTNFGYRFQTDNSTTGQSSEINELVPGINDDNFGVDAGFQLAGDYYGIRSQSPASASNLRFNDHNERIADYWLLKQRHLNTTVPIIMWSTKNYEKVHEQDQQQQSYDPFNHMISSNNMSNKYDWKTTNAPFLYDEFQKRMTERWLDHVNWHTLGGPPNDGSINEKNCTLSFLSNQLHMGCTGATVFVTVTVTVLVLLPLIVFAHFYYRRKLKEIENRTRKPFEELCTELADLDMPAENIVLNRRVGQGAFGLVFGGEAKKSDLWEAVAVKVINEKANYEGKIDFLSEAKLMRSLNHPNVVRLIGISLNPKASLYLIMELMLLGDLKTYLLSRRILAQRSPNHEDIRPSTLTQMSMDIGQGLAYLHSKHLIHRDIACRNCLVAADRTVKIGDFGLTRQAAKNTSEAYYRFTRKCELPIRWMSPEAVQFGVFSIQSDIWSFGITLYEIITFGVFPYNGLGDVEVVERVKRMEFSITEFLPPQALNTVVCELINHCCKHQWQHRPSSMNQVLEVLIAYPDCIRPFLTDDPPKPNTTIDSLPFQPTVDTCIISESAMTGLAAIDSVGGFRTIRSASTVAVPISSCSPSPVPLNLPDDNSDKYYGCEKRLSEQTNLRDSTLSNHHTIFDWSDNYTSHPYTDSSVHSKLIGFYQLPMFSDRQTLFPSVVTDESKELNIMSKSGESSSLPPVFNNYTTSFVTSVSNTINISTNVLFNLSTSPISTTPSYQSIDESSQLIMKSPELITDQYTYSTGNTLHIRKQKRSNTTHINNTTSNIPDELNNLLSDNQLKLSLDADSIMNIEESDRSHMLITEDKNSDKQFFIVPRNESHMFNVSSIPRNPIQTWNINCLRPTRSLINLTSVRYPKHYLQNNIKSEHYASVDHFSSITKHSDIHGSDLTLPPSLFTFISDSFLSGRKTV

O=C(Nc1n[nH]c2cnc(-c3ccc(O)cc3)cc12)C1CC1 was tested, and the Activity [1] was “Active”, the Activity [2] was “Active” and the Kd [3] was 170 µM.
Work on NCCNS(=O)(=O)c1ccc(-c2ccnc3[nH]ccc23)cc1 yielded a Kd [3] of 2.53 µM.
In the case of Cc1cccc(Nc2nc(NCCN)ncc2C(N)=O)c1, the Kd [3] is reported as 4.5 µM.
Work on Cc1n[nH]c2cc(Nc3ccnc(Nc4cccc(CN5CCOCC5)c4)n3)ccc12 yielded a Kd [3] of 39 µM.
Compound Nc1nc(N)c2nc(-c3ccccc3)[nH]c2n1 has a Kd [3] of 82 µM.
Nc1n[nH]c2cnc(-c3ccccc3)cc12 gave a Kd [3] of 47 µM.
In the case of Cc1cccc(Nc2nc(N[C@H]3CCCC[C@H]3N)ncc2C(N)=O)c1, the IC50 [4] is reported as 5.69 µM, the Activity [1] is reported as “Active” and the Activity [2] is reported as “Active”. The Kd [3] was 1.96 µM.
NC(=O)Nc1sc(-c2ccc(F)cc2)cc1C(N)=O gave a Kd [3] of 16 µM.
For CC(C)Oc1ccc2c(-c3ccnc(Nc4ccc(N5CCN(C)CC5)cc4)n3)cnn2n1, the Activity [5] was “Active”, the Activity [6] was “Active” and the IC50 [4] was 20.1 µM. The Activity [7] was “Active”, the Activity [8] was “Active” and the Activity [9] was “Tde”. The Activity [10] was “Active” and the Kd [3] was 3.4 µM.
CNC(=O)c1ccccc1Nc1nc(Nc2cccc(CS(C)(=O)=O)c2)ncc1C gave an IC50 [4] of 6.47 µM and a Kd [3] of 0.44 µM.
In the case of CS(=O)(=O)Nc1ccc(-c2ccnc3[nH]ccc23)cc1, the Kd [3] is reported as 7.8 µM.
Work on CN(C)CCNS(=O)(=O)c1ccc(-c2ccnc3[nH]ccc23)cc1 yielded a Kd [3] of 8.2 µM.

— ChEMBL document CHEMBL5126676, “Identification of Inhibitors of the Schistosoma mansoni VKR2 Kinase Domain” (ACS Med Chem Lett, 2022)
